Holding throughout (assay type): functional
Assay [1] deals with Culex pipiens pallens. Briefly: Insecticidal activity against fourth-instar larval stage of Culex pipiens pallens (mosquito) assessed as mortality at 0.25 mg/kg at 25 +/-1 degC after 2 days. Particulars: 48 h. The method in brief:
(§1)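 Test solutions were prepared by adding 1 mL of each concentrated dilution to 99 mL water. Bioassays were run at 25 ± 1 °C on laboratory-reared insects.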

For assay [2], the system named is Mythimna separata. Briefly: Insecticidal activity against fourth-instar larval stage of Mythimna separata (Oriental armyworm) in compound pretreated corn leaves assessed as mortality at 10 mg/kg at 25 +/-1 degC measured after 2 days.
The test system of assay [3] is Tetranychus cinnabarinus. Briefly: Acaricidal activity against adult Tetranychus cinnabarinus (carmine spider mite) in sieva bean plants assessed as mortality at 50 mg/kg treated for 3 secs measured after 2 days. Particulars: 48 h.
Assay [4] relates to Tetranychus cinnabarinus. Briefly: Acaricidal activity against adult Tetranychus cinnabarinus (carmine spider mite) in sieva bean plants assessed as mortality at 100 mg/kg treated for 3 secs measured after 2 days. Particulars: 48 h.
The test system of assay [5] is Tetranychus cinnabarinus. Briefly: Acaricidal activity against adult Tetranychus cinnabarinus (carmine spider mite) in sieva bean plants assessed as mortality at 200 mg/kg treated for 3 secs measured after 2 days. Conditions: 48 h.
For assay [6], the system named is Mythimna separata. Briefly: Insecticidal activity against fourth-instar larval stage of Mythimna separata (Oriental armyworm) in compound pretreated corn leaves assessed as mortality at 5 mg/kg at 25 +/-1 degC measured after 2 days.
Assay [7] has as its system Culex pipiens pallens. Briefly: Insecticidal activity against fourth-instar larval stage of Culex pipiens pallens (mosquito) assessed as mortality at 0.10 mg/kg at 25 +/-1 degC after 2 days. Conditions: 48 h. The gist of the method:
as §1

For assay [8], the system named is Culex pipiens pallens. Briefly: Insecticidal activity against fourth-instar larval stage of Culex pipiens pallens (mosquito) assessed as mortality at 0.50 mg/kg at 25 +/-1 degC after 2 days. Particulars: 48 h. The method in brief: as §1
In assay [9] the test system is Mythimna separata. Briefly: Insecticidal activity against fourth-instar larval stage of Mythimna separata (Oriental armyworm) in compound pretreated corn leaves assessed as mortality at 20 mg/kg at 25 +/-1 degC measured after 2 days.

Usually mortality stands for the share of the test organisms that died. For `N#Cc1c(Br)c(C(F)(F)F)n(COC(=O)c2cccc([N+](=O)[O-])c2)c1-c1ccc(Cl)cc1`, the mortality at 0.25 mg/kg with Culex pipiens pallens [1] stood at 40%. Moreover, the mortality at 10 mg/kg in the assay on Mythimna separata [2] worked out at 0%. The mortality at 50 mg/kg in the assay on Tetranychus cinnabarinus [3] was 90%. The mortality at 100 mg/kg in the assay with Tetranychus cinnabarinus [4] worked out at 94%. Further, the mortality at 200 mg/kg in the assay with Tetranychus cinnabarinus [5] was found to be 98%. The mortality at 5 mg/kg in the assay with Mythimna separata [6] is 0%. In addition, the mortality at 0.1 mg/kg in the assay on Culex pipiens pallens [7] was found to be 30%. The mortality at 0.5 mg/kg with Culex pipiens pallens [8] is 80%. In the assay with Mythimna separata [9], the mortality at 20 mg/kg is 100%.

In the case of `N#Cc1c(Br)c(C(F)(F)F)n(COC(=O)c2ccc([N+](=O)[O-])cc2)c1-c1ccc(Cl)cc1`, in the assay on Culex pipiens pallens [1], the mortality at 0.25 mg/kg was 60%. Further, the mortality at 10 mg/kg with Mythimna separata [2] was determined as 50%. Further, in the assay with Tetranychus cinnabarinus [3], the mortality at 50 mg/kg was found to be 92%. Moreover, the mortality at 100 mg/kg in the assay with Tetranychus cinnabarinus [4] stood at 93%. Besides, the mortality at 200 mg/kg with Tetranychus cinnabarinus [5] came to 95%. In addition, the mortality at 5 mg/kg in the assay on Mythimna separata [6] was 0%. The mortality at 0.1 mg/kg in the assay with Culex pipiens pallens [7] amounted to 20%. In addition, in the assay on Culex pipiens pallens [8], the mortality at 0.5 mg/kg was 100%. The mortality at 20 mg/kg with Mythimna separata [9] is 100%.

As to `N#Cc1c(Br)c(C(F)(F)F)n(COC(=O)c2cc([N+](=O)[O-])cc([N+](=O)[O-])c2)c1-c1ccc(Cl)cc1`, the mortality at 0.25 mg/kg in the assay on Culex pipiens pallens [1] worked out at 100%. Further, the mortality at 10 mg/kg with Mythimna separata [2] was 0%. In the assay on Tetranychus cinnabarinus [5], the mortality at 200 mg/kg is 0%. In the assay with Mythimna separata [6], the mortality at 5 mg/kg was 0%. Besides, the mortality at 0.1 mg/kg in the assay on Culex pipiens pallens [7] worked out at 100%. The mortality at 0.5 mg/kg in the assay on Culex pipiens pallens [8] was 100%. Also, the mortality at 20 mg/kg with Mythimna separata [9] was found to be 100%.

In the case of `CC(Oc1ccc(Cl)cc1)C(=O)OCn1c(-c2ccc(Cl)cc2)c(C#N)c(Br)c1C(F)(F)F` (stereo not drawn), in the assay with Culex pipiens pallens [1], the mortality at 0.25 mg/kg came out at 100%. Further, the mortality at 10 mg/kg in the assay on Mythimna separata [2] is 80%. Also, the mortality at 50 mg/kg with Tetranychus cinnabarinus [3] was 94%. Also, in the assay on Tetranychus cinnabarinus [4], the mortality at 100 mg/kg was 95%. The mortality at 200 mg/kg in the assay on Tetranychus cinnabarinus [5] was determined as 98%. Moreover, in the assay with Mythimna separata [6], the mortality at 5 mg/kg came to 0%. The mortality at 0.1 mg/kg in the assay with Culex pipiens pallens [7] amounted to 100%. Further, the mortality at 0.5 mg/kg with Culex pipiens pallens [8] turned out to be 100%. The mortality at 20 mg/kg with Mythimna separata [9] stood at 100%.

Consider `CC(Oc1cccc(Cl)c1)C(=O)OCn1c(-c2ccc(Cl)cc2)c(C#N)c(Br)c1C(F)(F)F` (stereo not drawn), for which, in the assay on Culex pipiens pallens [1], the mortality at 0.25 mg/kg stood at 100%. Also, the mortality at 10 mg/kg in the assay on Mythimna separata [2] amounted to 45%. In the assay on Tetranychus cinnabarinus [3], the mortality at 50 mg/kg worked out at 93%. Also, in the assay with Tetranychus cinnabarinus [4], the mortality at 100 mg/kg was found to be 93%. Besides, the mortality at 200 mg/kg with Tetranychus cinnabarinus [5] stood at 98%. Besides, the mortality at 5 mg/kg in the assay with Mythimna separata [6] is 0%. Further, in the assay on Culex pipiens pallens [7], the mortality at 0.1 mg/kg turned out to be 100%. For the same compound, the mortality at 0.5 mg/kg in the assay on Culex pipiens pallens [8] was determined as 100%. Further, the mortality at 20 mg/kg with Mythimna separata [9] is 100%.

In the case of `CC(Oc1cccc([N+](=O)[O-])c1)C(=O)OCn1c(-c2ccc(Cl)cc2)c(C#N)c(Br)c1C(F)(F)F` (stereo not drawn), in the assay on Culex pipiens pallens [1], the mortality at 0.25 mg/kg stood at 100%. Besides, the mortality at 10 mg/kg in the assay with Mythimna separata [2] was 85%. For the same compound, the mortality at 200 mg/kg in the assay with Tetranychus cinnabarinus [5] was determined as 0%. Further, the mortality at 5 mg/kg in the assay with Mythimna separata [6] was 0%. Moreover, the mortality at 0.1 mg/kg with Culex pipiens pallens [7] came to 90%. In the assay with Culex pipiens pallens [8], the mortality at 0.5 mg/kg was found to be 100%. Further, the mortality at 20 mg/kg with Mythimna separata [9] amounted to 100%.

Consider `Cc1cccc(OC(C)C(=O)OCn2c(-c3ccc(Cl)cc3)c(C#N)c(Br)c2C(F)(F)F)c1` (stereo not drawn), for which, in the assay on Culex pipiens pallens [1], the mortality at 0.25 mg/kg is 100%. Also, the mortality at 10 mg/kg with Mythimna separata [2] stood at 40%. Moreover, the mortality at 50 mg/kg in the assay on Tetranychus cinnabarinus [3] was determined as 96%. Moreover, the mortality at 100 mg/kg with Tetranychus cinnabarinus [4] came to 98%. In addition, in the assay on Tetranychus cinnabarinus [5], the mortality at 200 mg/kg was determined as 100%. Besides, the mortality at 5 mg/kg in the assay with Mythimna separata [6] was found to be 0%. Further, the mortality at 0.1 mg/kg in the assay with Culex pipiens pallens [7] was 100%. In addition, in the assay on Culex pipiens pallens [8], the mortality at 0.5 mg/kg amounted to 100%. The mortality at 20 mg/kg in the assay with Mythimna separata [9] stood at 100%.

On to `CC(Oc1ccc(C(C)(C)C)cc1)C(=O)OCn1c(-c2ccc(Cl)cc2)c(C#N)c(Br)c1C(F)(F)F` (stereo not drawn), for which the mortality at 0.25 mg/kg in the assay with Culex pipiens pallens [1] is 100%. Also, the mortality at 10 mg/kg with Mythimna separata [2] was 30%. Moreover, the mortality at 50 mg/kg with Tetranychus cinnabarinus [3] stood at 94%. In the assay on Tetranychus cinnabarinus [4], the mortality at 100 mg/kg worked out at 96%. In the assay with Tetranychus cinnabarinus [5], the mortality at 200 mg/kg stood at 100%. In the assay with Mythimna separata [6], the mortality at 5 mg/kg was determined as 0%. Besides, the mortality at 0.1 mg/kg in the assay with Culex pipiens pallens [7] was determined as 100%. In the assay on Culex pipiens pallens [8], the mortality at 0.5 mg/kg is 100%. Further, the mortality at 20 mg/kg with Mythimna separata [9] was determined as 80%.

As for `N#Cc1c(Br)c(C(F)(F)F)n(COC(=O)C(=O)c2ccccc2)c1-c1ccc(Cl)cc1`, the mortality at 10 mg/kg in the assay with Mythimna separata [2] came to 60%. Moreover, in the assay on Tetranychus cinnabarinus [3], the mortality at 50 mg/kg was found to be 79%. Moreover, in the assay on Tetranychus cinnabarinus [4], the mortality at 100 mg/kg came out at 88%. Besides, the mortality at 200 mg/kg with Tetranychus cinnabarinus [5] stood at 100%. Moreover, the mortality at 5 mg/kg in the assay on Mythimna separata [6] was 0%. Besides, the mortality at 20 mg/kg in the assay with Mythimna separata [9] stood at 100%.

For `CCOC(=O)OCn1c(-c2ccc(Cl)cc2)c(C#N)c(Br)c1C(F)(F)F`, the mortality at 0.25 mg/kg in the assay on Culex pipiens pallens [1] stood at 100%. Also, the mortality at 10 mg/kg with Mythimna separata [2] is 90%. Moreover, the mortality at 50 mg/kg in the assay on Tetranychus cinnabarinus [3] was determined as 84%. The mortality at 100 mg/kg in the assay with Tetranychus cinnabarinus [4] came to 89%. The mortality at 200 mg/kg with Tetranychus cinnabarinus [5] turned out to be 100%. Further, the mortality at 5 mg/kg with Mythimna separata [6] worked out at 0%. The mortality at 0.1 mg/kg in the assay with Culex pipiens pallens [7] was 100%. Moreover, the mortality at 0.5 mg/kg in the assay with Culex pipiens pallens [8] amounted to 100%. Besides, the mortality at 20 mg/kg in the assay with Mythimna separata [9] stood at 100%.

For the origin of these results see ChEMBL document CHEMBL3046492, “Synthesis, insecticidal, and acaricidal activities of novel 2-aryl-pyrrole derivatives containing ester groups” (2008).
